These results are taken from PMC9847367 (European Journal of Medicinal Chemistry, 2023).

For orientation: IC50 means the concentration at which inhibition is half-maximal. Higher therefore signals a need for much substance.

The target of one experiment is chymotrypsin (Bos taurus, UniProt P00766). Kind of experiment: Enzymatic selectivity assay against chymotrypsin. Type of experiment: biochemical. The essentials: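 Bovine chymotrypsin (5 nM final) was preincubated for 10 min with serial dilutions of test compound in phosphate-buffered saline, pH 7.4. The reaction was started with N-succinyl-AAPF-AMC (10 μM final). Fluorescence (ex 380 nm/em 460 nm) was read every 1 min for 10 min. Reaction rates relative to DMSO controls gave the inhibition profiles.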

For another experiment, the target named is SARS-CoV-2 3CL^pro (Severe acute respiratory syndrome coronavirus 2, UniProt P0DTD1). Type of experiment: biochemical.

Structures can show the parent of a compound that is named as a salt.

Take `C/N=c1\nc(-c2ccc(F)cc2)n(-c2ccccc2)s1` [6g, 3-(4-fluorophenyl)-N-methyl-2-phenyl-1,2,4-thiadiazol-5(2H)-imine hydrobromide salt]: the IC50 against chymotrypsin was over 100 µM. Moreover, the “inhibitory activity with the addition of 4 mM DTT” value against SARS-CoV-2 3CL^pro is reported as “lost their inhibitory activity”.
Compound `C/N=c1\nc(-c2ccccc2)n(-c2ccccc2)s1` [6a, N-methyl-2,3-diphenyl-1,2,4-thiadiazol-5(2H)-imine hydrobromide salt] came in with an IC50 against chymotrypsin of over 100 µM. In addition, the “inhibitory activity with the addition of 4 mM DTT” value on SARS-CoV-2 3CL^pro is “lost their inhibitory activity”.
